Experimental data gathered from unrelated publications.
Compare with care: the assays were run in different laboratories. Values after ≈ are worked out from the molar mass of the structure shown.

With `O=C1OC[C@H]2OC(O)[C@H](O)[C@@H](O)[C@@H]2OC(=O)c2cc(O)c(O)c(O)c2-c2c(O)c(O)c3oc(=O)c4c(c(O)c(O)c5oc(=O)c2c3c54)-c2c1cc(O)c(O)c2O` (mixture of isomers) the MBC was 400 µg/mL (Streptococcus gordonii; microbial killing, broth dilution).
`O=C1C(=Nc2ccccc2Br)c2ccccc2N1Cc1ccccc1` gave an IC50 of 0.5 µM (B16; cell growth or viability, MTT; 48 h).
`CN(C)[C@@H]1C(O)=C(C(N)=O)C(=O)[C@@]2(O)C(O)=C3C(=O)c4c(O)cccc4[C@@](C)(O)[C@H]3C[C@@H]12` gave an MIC of 4 µg/mL (≈ 9 µM) (Acinetobacter baumannii; microbial growth, broth dilution; ATCC19606).
For `Oc1cc(O)c2c(c1)O[C@H](c1cc(O)c(O)c(O)c1)[C@@H](O)C2`, the inhibition zone was 11.6 mm (Streptococcus gordonii; microbial growth, disc diffusion; 500 µg/disc).
For `Cc1cccc(N=C2C(=O)N(Cc3ccc(Br)cc3)c3ccccc32)c1`, the IC50 was 6.87 µM (B16; cell growth or viability, MTT; 48 h).
`CNC(C)C1CCC(N)C(OC2C(N)CC(N)C(OC3OCC(C)(O)C(NC)C3O)C2O)O1` (stereo not drawn) has an MIC of 16 µg/mL (≈ 33.5 µM) (Acinetobacter baumannii; microbial growth, broth dilution; ATCC19606).
The GI50 of `CN(C)CCNC(=O)c1ccc(-c2nc3ccc4[nH]ncc4c3c3c2CCCC3)c(F)c1` is reported as 3.27 µM (G-361; cell growth or viability; 72 h).
`C[C@@H]1O[C@@H](OC[C@H]2O[C@@H](Oc3c(-c4ccc(O)c(O)c4)oc4cc(O)cc(O)c4c3=O)[C@H](O)[C@@H](O)[C@@H]2O)[C@H](O)[C@H](O)[C@H]1O` gave an inhibition zone of 13 mm (Streptococcus gordonii; microbial growth, disc diffusion; 500 µg/disc).
The IC50 of `O=C1C(=Nc2ccc(Cl)cc2)c2ccccc2N1Cc1ccc([N+](=O)[O-])cc1` is reported as 0.58 µM (B16; cell growth or viability, MTT; 48 h).
For `C[C@@H](O)[C@H]1C(=O)N2C(C(=O)O)=C(SCCN=CN)C[C@H]12`, the MIC was > 64 µg/mL (Acinetobacter baumannii; microbial growth, broth dilution; ATCCBAA1605).
`COc1cc(N=C2C(=O)Nc3ccccc32)cc(OC)c1` has an IC50 of 3.02 µM (B16; cell growth or viability, MTT; 48 h).
For `C[C@H]1[C@H](NC(=O)/C(=N\OC(C)(C)C(=O)O)c2csc(N)n2)C(=O)N1S(=O)(=O)O`, the MIC was > 64 µg/mL (Acinetobacter baumannii; microbial growth, broth dilution; ATCCBAA1605).
`O=C1Nc2ccccc2C1=Nc1ccc(Cl)cc1` gave an IC50 of 32.6 µM (B16; cell growth or viability, MTT; 48 h).
`O=c1cc(OCc2cc(-c3ccccc3)no2)c2ccccc2o1` has an IC50 of > 100 µM (Z-138; cell growth or viability, MTS; 72 h).
`O=C(O[C@@H]1O[C@@H]2COC(=O)c3cc(O)c(O)c(O)c3-c3c(cc(O)c(O)c3O)C(=O)O[C@H]([C@H]1O)[C@@H]2O)c1cc(O)c(O)c(O)c1` gave an MBC of 800 µg/mL (≈ 1260 µM) (Streptococcus gordonii; microbial killing, broth dilution).
`Cc1n[nH]c2ccc3nc(-c4ccc(C(=O)NCCN(C)C)cc4F)c4c(c3c12)CCCC4` has a GI50 of 1.58 µM (G-361; cell growth or viability; 72 h).
With `O=c1oc2c(O)c(O)cc3c(=O)oc4c(O)c(O)cc1c4c23` the inhibition zone was 16 mm (Streptococcus gordonii; microbial growth, disc diffusion; 500 µg/disc).
`CC(C)c1cccc(C(C)C)c1N=C1C(=O)N(Cc2ccccc2)c2ccccc21` has an IC50 of 6.77 µM (B16; cell growth or viability, MTT; 48 h).
